Ab_BasE_inh: blocks the Acinetobacter baumannii siderophore enzyme BasE; purified BasE, fluorescence polarization binding displacement; inhibition, % (no concentration beside the values); hit rate 0.1% among 84,000; in the data active = inhibition above about 25%, passing the limit was not always enough;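 note: 0% = negative plate control signal and 100% = positive plate control signal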
LANA-nucl_inh: LANA-nucleosome interaction inhibition | FITC-LANA1-23 / chicken nucleosome fluorescence polarization; stronger effect = lower value | z-score (no concentration beside the values) | hit rate 0.3% among 51,000 | AID 720717;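 active = both repeat wells score below -2 in polarization z-score versus plate sample wells, excluding overly bright wells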
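Material: Purified chicken nucleosomes with FITC-labelled LANA N-terminal peptide (1-23) | Reagent: 50 nM FITC-LANA1-23 probe | Medium: TEN-BT buffer, pH 7.5 | Times: 10–45 min incubation at room temperature | Detection: Fluorescence polarization | Replication: Duplicates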
Starred values were filed as active, the others as inactive; . = not tested or not shown; ! = not confirmed by another sample. The entries come from a sample that favours hits as a whole.

SMILES Ab_BasE_inh LANA-nucl_inh
CCN(CC)CC#N 5 .
O=c1c2ccccc2nc(CO)n1-c1ccc2c(c1)OCO2 -5 .
CCOc1cc(C=C2C(=O)NC(=O)NC2=O)cc(Cl)c1O 1 -2.4*
Fc1cccc(Cl)c1CN1CCNCC1 -1 .
O=C1NC(=O)C(=Cc2cn(CCOc3ccc4c(c3)OCO4)c3ccccc23)C(=O)N1 1 .
CC[C@@]1(O)C(=O)OCc2c1cc1n(c2=O)Cc2cc3c(O)cccc3nc2-1 9 -3.1*!
O=C1C=CC[C@H]2[C@@H]3CCCN4CCC[C@H](CN12)[C@H]34 1 0.3
CN1C(=O)/C(=C/c2ccc(I)o2)C(=O)NC1=S 41* 0.57
CN(C(=O)Oc1ccccc1)c1ccc(C(O)(C(F)(F)F)C(F)(F)F)cc1 -3 0.43

Screens deposited in PubChem by ICCB-Longwood Screening Facility, Harvard Medical School.
